# In ChEMBL document CHEMBL4364301 (Eur J Med Chem, 2019):
# Legend:
# Format in all cases: functional
# LNCaP [1] = experiment: Antiproliferative activity against human LNCAP cells assessed as T/C value at 1 x 10^-2 uM incubated for 96 hrs by propidium iodide based 2D monolayer assay
# Procedure, shortened: (§1)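 Cells were kept in RPMI 1640 with 25 mM HEPES, 10% FCS and gentamicin at 37 °C under 5% CO2, and plated at 4,000-20,000 cells/well. After 24 h recovery, compound in medium or medium alone (control wells) was added at 10 half-log concentrations from 0.0032 to 100 µM, in triplicate, with at most 0.3% DMSO. After 96 h, wells were PBS-washed, stained with 7 µg/ml PI and 0.1% Triton X-100, and fluorescence read at 530/620 nm. IC50 came from a 4-parameter fit, geometric mean.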
# LNCaP [2] = experiment: Antiproliferative activity against human LNCAP cells assessed as reduction in cell growth incubated for 96 hrs by propidium iodide based 2D monolayer assay
# Procedure, shortened: as §1, with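 “After” for “Cells were kept in RPMI 1640 with 25 mM HEPES, 10% FCS and gentamicin at 37 °C under 5% CO2, and plated at 4,000-20,000 cells/well. After”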
# VCaP [3] = experiment: Antiproliferative activity against human VCaP cells assessed as T/C value at 3.2 x 10^-3 uM incubated for 96 hrs by propidium iodide based 2D monolayer assay
# Procedure, shortened: (§2)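 VCaP cells in RPMI 1640 with 10% FCS at 37 °C, 5% CO2, seeded 4,000–20,000 cells/well and left 24 h before dosing. Compounds from DMSO stocks were diluted in half-log steps in medium, 10 concentrations 0.0032–100 μM, triplicate wells, max 0.3% DMSO. After 96 h, cells were washed, stained with 7 μg/ml propidium iodide plus 0.1% Triton X-100 for 1–2 h at room temperature, and fluorescence read at ex 530/em 620 nm.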
# LNCaP [4] = experiment: Antiproliferative activity against human LNCAP cells assessed as T/C value at 3.2 uM incubated for 96 hrs by propidium iodide based 2D monolayer assay; procedure, shortened: as §1
# DU-145 [5] = experiment: Antiproliferative activity against human DU145 cells assessed as T/C value at 3.2 x 10^1 uM incubated for 96 hrs by propidium iodide based 2D monolayer assay; procedure, shortened: as §1
# LNCaP [6] = experiment: Antiproliferative activity against human LNCAP cells assessed as T/C value at 1 x 10^2 uM incubated for 96 hrs by propidium iodide based 2D monolayer assay; procedure, shortened: as §1
# CWR22R [7] = experiment: Antiproliferative activity against human 22Rv1 cells assessed as T/C value at 1 x 10^-1 uM incubated for 96 hrs by propidium iodide based 2D monolayer assay; procedure, shortened: as §1
# VCaP [8] = experiment: Antiproliferative activity against human VCaP cells assessed as T/C value at 1 x 10^-1 uM incubated for 96 hrs by propidium iodide based 2D monolayer assay; procedure, shortened: as §1
# VCaP [9] = experiment: Antiproliferative activity against human VCaP cells assessed as T/C value at 1 x 10^2 uM incubated for 96 hrs by propidium iodide based 2D monolayer assay; procedure, shortened: as §1
# DU-145 [10] = experiment: Antiproliferative activity against human DU145 cells assessed as T/C value at 3.2 x 10^-3 uM incubated for 96 hrs by propidium iodide based 2D monolayer assay
# Procedure, shortened: as §1, with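 “After” for “Cells were kept in RPMI 1640 with 25 mM HEPES, 10% FCS and gentamicin at 37 °C under 5% CO2, and plated at 4,000-20,000 cells/well. After”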
# DU-145 [11] = experiment: Antiproliferative activity against human DU145 cells assessed as reduction in cell growth incubated for 96 hrs by propidium iodide based 2D monolayer assay; conditions: DU-145, 96 h
# Procedure, shortened: as §1, with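 “After” for “Cells were kept in RPMI 1640 with 25 mM HEPES, 10% FCS and gentamicin at 37 °C under 5% CO2, and plated at 4,000-20,000 cells/well. After”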
# CWR22R [12] = experiment: Antiproliferative activity against human 22Rv1 cells assessed as T/C value at 1 x 10^2 uM incubated for 96 hrs by propidium iodide based 2D monolayer assay; procedure, shortened: as §1
# VCaP [13] = experiment: Antiproliferative activity against human VCaP cells assessed as T/C value at 1 x 10^-2 uM incubated for 96 hrs by propidium iodide based 2D monolayer assay; procedure, shortened: as §1
# DU-145 [14] = experiment: Antiproliferative activity against human DU145 cells assessed as T/C value at 3.2 uM incubated for 96 hrs by propidium iodide based 2D monolayer assay; procedure, shortened: as §1
# VCaP [15] = experiment: Antiproliferative activity against human VCaP cells assessed as T/C value at 3.2 x 10^1 uM incubated for 96 hrs by propidium iodide based 2D monolayer assay; procedure, shortened: as §2
# DU-145 [16] = experiment: Antiproliferative activity against human DU145 cells assessed as T/C value at 1 uM incubated for 96 hrs by propidium iodide based 2D monolayer assay
# Procedure, shortened: as §1, with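 “After” for “Cells were kept in RPMI 1640 with 25 mM HEPES, 10% FCS and gentamicin at 37 °C under 5% CO2, and plated at 4,000-20,000 cells/well. After”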
# VCaP [17] = experiment: Antiproliferative activity against human VCaP cells assessed as T/C value at 1 x 10^1 uM incubated for 96 hrs by propidium iodide based 2D monolayer assay; procedure, shortened: as §1
# LNCaP [18] = experiment: Antiproliferative activity against human LNCAP cells assessed as T/C value at 1 uM incubated for 96 hrs by propidium iodide based 2D monolayer assay; procedure, shortened: as §1
# LNCaP [19] = experiment: Antiproliferative activity against human LNCAP cells assessed as T/C value at 1 x 10^-1 uM incubated for 96 hrs by propidium iodide based 2D monolayer assay; procedure, shortened: as §1
# VCaP [20] = experiment: Antiproliferative activity against human VCaP cells assessed as T/C value at 3.2 uM incubated for 96 hrs by propidium iodide based 2D monolayer assay; procedure, shortened: as §1
# VCaP [21] = experiment: Antiproliferative activity against human VCaP cells assessed as T/C value at 1 uM incubated for 96 hrs by propidium iodide based 2D monolayer assay; procedure, shortened: as §1
# CWR22R [22] = experiment: Antiproliferative activity against human 22Rv1 cells assessed as T/C value at 1 uM incubated for 96 hrs by propidium iodide based 2D monolayer assay; procedure, shortened: as §1
# DU-145 [23] = experiment: Antiproliferative activity against human DU145 cells assessed as T/C value at 1 x 10^2 uM incubated for 96 hrs by propidium iodide based 2D monolayer assay; procedure, shortened: as §1
# CWR22R [24] = experiment: Antiproliferative activity against human 22Rv1 cells assessed as reduction in cell growth incubated for 96 hrs by propidium iodide based 2D monolayer assay; conditions: 22Rv1, 96 h
# Procedure, shortened: as §1, with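 “After” for “Cells were kept in RPMI 1640 with 25 mM HEPES, 10% FCS and gentamicin at 37 °C under 5% CO2, and plated at 4,000-20,000 cells/well. After”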
# CWR22R [25] = experiment: Antiproliferative activity against human 22Rv1 cells assessed as T/C value at 3.2 x 10^-1 uM incubated for 96 hrs by propidium iodide based 2D monolayer assay; procedure, shortened: as §1
# LNCaP [26] = experiment: Antiproliferative activity against human LNCAP cells assessed as T/C value at 3.2 x 10^-3 uM incubated for 96 hrs by propidium iodide based 2D monolayer assay; procedure, shortened: as §1
# DU-145 [27] = experiment: Antiproliferative activity against human DU145 cells assessed as T/C value at 1 x 10^1 uM incubated for 96 hrs by propidium iodide based 2D monolayer assay
# Procedure, shortened: as §1, with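 “After” for “Cells were kept in RPMI 1640 with 25 mM HEPES, 10% FCS and gentamicin at 37 °C under 5% CO2, and plated at 4,000-20,000 cells/well. After”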
# LNCaP [28] = experiment: Antiproliferative activity against human LNCAP cells assessed as T/C value at 3.2 x 10^1 uM incubated for 96 hrs by propidium iodide based 2D monolayer assay; procedure, shortened: as §1
# DU-145 [29] = experiment: Antiproliferative activity against human DU145 cells assessed as T/C value at 3.2 x 10^-2 uM incubated for 96 hrs by propidium iodide based 2D monolayer assay
# Procedure, shortened: as §1, with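 “After” for “Cells were kept in RPMI 1640 with 25 mM HEPES, 10% FCS and gentamicin at 37 °C under 5% CO2, and plated at 4,000-20,000 cells/well. After”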
# CWR22R [30] = experiment: Antiproliferative activity against human 22Rv1 cells assessed as T/C value at 3.2 x 10^-2 uM incubated for 96 hrs by propidium iodide based 2D monolayer assay; procedure, shortened: as §1
# VCaP [31] = experiment: Antiproliferative activity against human VCaP cells assessed as reduction in cell growth incubated for 96 hrs by propidium iodide based 2D monolayer assay; procedure, shortened: as §2
# LNCaP [32] = experiment: Antiproliferative activity against human LNCAP cells assessed as T/C value at 3.2 x 10^-2 uM incubated for 96 hrs by propidium iodide based 2D monolayer assay; procedure, shortened: as §1
SMILES,T/C (LNCaP [1]),IC50 (LNCaP [2]) [nM],T/C (VCaP [3]),T/C (LNCaP [4]),T/C (DU-145 [5]) [%],T/C (LNCaP [6]),T/C (CWR22R [7]),T/C (VCaP [8]),T/C (VCaP [9]),T/C (DU-145 [10]),IC50 (DU-145 [11]) [µM],T/C (CWR22R [12]),T/C (VCaP [13]),T/C (DU-145 [14]),T/C (VCaP [15]),T/C (DU-145 [16]),T/C (VCaP [17]),T/C (LNCaP [18]),T/C (LNCaP [19]),T/C (VCaP [20]),further results
CC(O)(COc1ccc(C(F)(F)C(F)(F)F)cc1)C(=O)Nc1cc(C(F)(F)F)cc(C(F)(F)F)c1 (racemic),94%,2700,76%,25%,3,1%,107%,89%,2%,101%,6.8,3%,91%,108%,6%,115%,19%,93%,96%,45%,IC70 (LNCaP [2]): 3.04 µM; IC70 (DU-145 [11]): 7.99 µM; T/C (VCaP [21]): 94%; T/C (CWR22R [22]): 107%; T/C (DU-145 [23]): -1%; IC50 (CWR22R [24]): 2500 nM; IC70 (CWR22R [24]): 3.11 µM; T/C (CWR22R [25]): 108%; T/C (LNCaP [26]): 91%; T/C (DU-145 [27]): 13%; T/C (LNCaP [28]): 2%; T/C (DU-145 [29]): 108%; T/C (CWR22R [30]): 115%; IC50 (VCaP [31]): 3 µM; IC70 (VCaP [31]): 4.16 µM; T/C (LNCaP [32]): 87%
CC(O)(COc1ccccc1C(F)(F)F)C(=O)Nc1ccc(S(F)(F)(F)(F)F)cc1 (racemic),85 - 89%,1200,97 - 98%,2 - 7%,4,1 - 2%,93 - 107%,75 - 96%,5 - 10%,102 - 112%,7.1,1 - 2%,87 - 102%,15 - 117%,3 - 11%,88 - 127%,11 - 28%,25 - 60%,83 - 84%,19 - 45%,T/C (VCaP [21]): 58 - 85%; T/C (CWR22R [22]): 9 - 81%; T/C (DU-145 [23]): 1%; IC50 (CWR22R [24]): 1400 nM; T/C (CWR22R [25]): 69 - 110%; T/C (LNCaP [26]): 91 - 100%; T/C (DU-145 [27]): 1 - 20%; T/C (LNCaP [28]): 1%; T/C (DU-145 [29]): 108 - 125%; T/C (CWR22R [30]): 100 - 108%; IC50 (VCaP [31]): 3.1 µM; T/C (LNCaP [32]): 88 - 94%
